According to the EternaBench riboswitch data:

System: MS2 coat protein
Experiment: apparent Kd, MS2 coat protein; higher = weaker binding; RNA-MaP array; FMN 200 µM where present
How it was run: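 Binding was read on Illumina sequencing-chip clusters where stalled E. coli RNA polymerase had transcribed each design. A titration of SNAP-549-labelled MS2 coat protein began at 0.7 or 1.5 nM and doubled to 3 µM, once without ligand and once with constant ligand, in 100 mM Tris-HCl pH 7.5, 80 mM KCl, 4 mM MgCl2, BSA, DTT, yeast tRNA and Tween-20. The apparent Kd is the median of filtered per-cluster binding-curve fits, based on green signal normalised to red-channel RNA signal and control-cluster median Fmax.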

[1] = designed as: OFF switch for flavin mononucleotide, no ligand
[2] = ligand present: flavin mononucleotide, designed as: OFF switch for flavin mononucleotide
[3] = designed as: ON switch for flavin mononucleotide, no ligand
[4] = ligand present: flavin mononucleotide, designed as: ON switch for flavin mononucleotide

Sequence | apparent Kd [1] [nM] | apparent Kd [2] [nM] | apparent Kd [3] [nM] | apparent Kd [4] [nM]
GAUAUGUUAGGAUAUCAAACCUUGUUGAAUCAACGAGCCAGUGAGAAGGAACAUGAGGAUCACCCAUGUGUCCG | 16.2 | 16.3 |  | 
CCCUCACAUGAGGAUCACCCAUGUUAGGAUAUCUACCAGGAGCUAUGAUUAGCCCAACGGAGAAGGAACGUGCA | 17.9 | 17.4 |  | 
AGUGUCAUCGAGAAGGCCUUAACAUGAGGAUCACCCAUGUUGUAACAUGGGAGGAUAUCGAUGAUACAGCUACGUUUCGUAGCA |  |  | 412 | 25.5
CUCCUACAUGAGGAUCACCCAUGUCAGGAUAUCUCAGUGGUACCUAAAUUUACCACCCAGAGAAGGGACGUGCA | 13.3 | 17.7 |  | 
GUGCACAUUCGAGGAUAUCGGAGAGGAAUCCUUCGAGAAGGCGAUUCAUGCUGUGUUAUUCUGGACAUGAGGAUCACCCAUGUG |  |  | 192 | 97.8
AAGAAACAUGAGGAUCACCCAUGUCACCUCACACGAGGAUAUCUGAAUCGAUUAGAUUACGGAGAAGGCGUGAUAA |  |  | 27.5 | 20.6
UUUGAGUGAGGAUAUUGCACCUCUGGGUCACCUCAGAGGUUUGAGAAGGCACAUGAGGAUCACCCAUGUUCCGC | 19.7 | 32.2 |  | 
GCCCGGCCCGGGCCCACGGCAUCACAGGAUAUGCCGAUCACAUGAGGAUCACCCAUGUCAACUCCGCAGAAGGGUGAUAUCGUG |  |  | 322 | 33.2
UGGUACAUGGGAGGAUAUGGGUUGAUAACAUGAGGAUCACCCAUGUUAAAUAAGCCGAGAGGCUACUAGAAGGCCCAUGUACCU |  |  | 819 | 28.9
ACUUUACGAGGAUAUACUGUCGGGCCUCGGGCGUACAUGCGACAUGAGGAUCACCCAUGUAGAAGGCGUUUACU | 33.1 | 119 |  | 
GCUGUCGCAUGAGGAUAUGGUCAGCUUUGCUGACCAGAAGGCAUGUCAAUAGACAUGAGGAUCACCCAUGUGGUUAGGGCGGCU |  |  | 1030 | 93.5
AAAAAACAUGAGGAUCACCCAUGUCCAAAAAAAAAAGGAUAUGCAAAAAAAAAAAAAAAAGCAGAAGGUUUAAAAA |  |  | 68.4 | 74.7
UUUGUCUGUGUGAGGAUAUACUUGUUUGGGUUUUUGUAGAAGGCACAUGAGGAUCACCCAUGUAUUUUGUCGUG | 43.6 | 61.6 |  | 
UUUUUGUGAGGAUAUCAGUAGUAAAAAAAUAAAAUUACUACUGAGAAGGCACAUGAGGAUCACCCAUGUUCCUU | 14.3 | 33.5 |  | 
AGCAGACGAGGAUAUAGAUUUAGAUACAUGAGGAUCACCCAUGUAUAGAUGUAUUUAGAUUUAGAAGGCGUCUGCU | 211 | 221 |  | 
UUAGAGAAGGAGGAUAUGCUGUUCUGUCACGUAGCAGAAGGCCUUACAUGAGGAUCACCCAUGUUGAUCCCAGU | 618 | 576 |  | 
UCAGAGGCUGACAUGAGGAUCACCCAUGUUAGAUUGUUAUGUCAGGAUAUUAUCUGGCAACCAGAUGAGAAGGGACCCUCUGUG |  |  | 22 | 7.67
GCAGCGUAUGUAGGAUAUCGGUCAGUCUCUGAUCGAGAAGGACAUGAGGAUCACCCAUGUAAAUUACCGACUUUGUCGGGCUGC | 7.14 | 9.62 |  | 
GGAUAGGACAGAGGAUAUACGUGCUAGAGAUACUAGCACAAUUUCCUCACAUGAGGAUCACCCAUGUAGAAGGCUGUCCUAUCG | 6.08 | 26.3 |  | 

Sequence | apparent Kd [1] [nM] | apparent Kd [2] [nM] | apparent Kd [3] [nM] | apparent Kd [4] [nM]
GGACGUCACAUUUACAUGAGGAUCACCCAUGUCUCUUGAUAUGAGGAUAUGUAUACGAAUCGUAUACAGAAGGCAUGGACGUCC |  |  | 71.7 | 29.8
GAUUGACGACAAUUACAUGAGGAUCACCCAUGUUGUAGUAUGCAGGAUAUGUGGUAUAUUAUUUAACAGAAGGGCAAUAAUUUU |  |  | 81 | 42.4
GCCUGAUCCACUUUAGGCCCAGACAGAAGGGCACACGGUCUAAGUCACAUGAGGAUCACCCAUGUGCAGGAUAUGUCUCGACUC | 8.88 | 26.2 |  | 
UAAUUACCGAUCGGUUUGACUUAGCAGGAUAUACAUGAGGAUCACCCAUGUCAAGGGCGUGCCCGGUAGAAGGGUUGGGUUCAA | 35.1 | 54.9 |  | 
UAAUAAUAAUAAUAGCAGUUACAUGAGGAUCACCCAUGUAUAUAGGAUAUCGUCAGGAAUACUGACGAGAAGGAUAUACUCUGC | 21.9 | 26.2 |  | 
GAUCGCCAUGUCAGGAUAUCUUGUAUACCCACGUUAGAGAAGGGACAUGAGGAUCACCCAUGUACCCUGGUUUU |  | 16.4 |  | 
UGUUGUAUUACAGGAUAUCUAGUAUUGUUAUUUAGAGAAGGGUAUUCACAUGAGGAUCACCCAUGUAUAUACGAGGAAGUUGUG |  |  | 38.4 | 41.4
UGGUACUAGGGAGGAUAUGGGAAGAUACAUGAGGAUCACCCAUGUUUAAGAAUGCCGAGAGGCAACUAGAAGGUCCUAGUACCU |  |  | 628 | 38.2
AUCAGCUCGUCAGGAUAUACGUCACUGCGUCAGCAGUGUGGUAAGAUCACAUGAGGAUCACCCAUGUAGAAGGGACAAGCUGAU | 13.1 | 270 |  | 
GUUAAACAUGAGGAUCACCCAUGUAAGGAUAUGCUGCGGUCGCGAUGACGUGACUGCAGCAGAAGGUACAAAUG | 86.8 | 96.5 |  | 
AUCAGCACGUGAGGAUAUGCGUCACUGCGAAAGCAGUGCGGUAAGAUCACAUGAGGAUCACCCAUGUAGAAGGCACGAGCUGAU | 20.8 | 54 |  | 
CAGGGUUCGUGAAUAAGCUAGCUUCGAGAAGGGCCACAUGAGGAUCACCCAUGUCAGCGAAAACGGCAGGAUAUCGAGGGUGAG |  |  | 147 | 48.4
CCGGUUGGCGCAGGAUAUACAUGAGGAUCACCCAUGUUGAUGAGGAUCACCCAUCAGUUUUUGUUGUAGAAGGGUGGCCCGGCC | 23.1 | 19.3 |  | 
GAACCUAAGUUAGGAUAUGUCUAAGAAAGCUGACAUGAGGAUCACCCAUGUGAAUGCAAAGAAUGGCAGAAGGGAUAUGGGUGG |  |  | 73 | 76.8
UUGGACGUCGUAGGAUAUGUAGGAUAUUCCUACAUGAGGAUCACCCAUGUUGACAUGGAAGAAGGACAGAAGGAAGAUGUCCAU |  |  | 776 | 13.9
UGGUACAUGGGAGGAUAUGGUGUAGACACAUGAGGAUCACCCAUGUCGAUGGAGACAUCGGAGAUCCAGAAGGCCCAUGUACCU |  |  | 503 | 24
UUACUAUAACAGAAGGGUAGAUAAUAUAUAAAUGCAGGAUAUGUUACAUGAGGAUCACCCAUGUUUCACCCACAUGAGGAUCAC | 27.9 | 55.4 |  | 
GCUGCGCGAGGAUAUGCGGUUCGCGCGGUGGCCCGUGGCGGACAUGAGGAUCACCCAUGUAGAAGGCGUGCGGG | 11.1 | 12.1 |  | 
AAAGUACAUGAGGAUCACCCAUGUUGGAACAAAGCAGGAUAUGUACAAAAGGAAAUAAAUACAGAAGGGCUAAGAA |  |  | 36.5 | 21.2

Sequence | apparent Kd [1] [nM] | apparent Kd [2] [nM] | apparent Kd [3] [nM] | apparent Kd [4] [nM]
AUCAGCUCGUCAGGAUAUAUGUCACUGCUUCGGCAGUGUGGUAAGAUCACAUGAGGAUCACCCAUGUAGAAGGGACGAGCUGAU | 29.7 | 78 |  | 
GUGGCCUAGGCACAGGAUAUGUUGCUCGUAACAUGAGGAUCACCCAUGUGCCUAUGAGAUUUAAUGCAGAAGGGUGCACGCCACG |  |  | 173 | 17.1
GUAGCAUACGCAGGAUAUUCAUAUAAUAAAUAAACAUGAGGAUCACCCAUGUGGCGAAAGCCUUGGGAGAAGGGCGAAUGCUAC |  |  | 485 | 65.5
AUGUAGGAAGGAUAUAUAUGGAGCAUGCGUCUCUGAACAUUACAUGAGGAUCACCCAUGUAGAAGGUCCGCGGA | 24.1 | 33.1 |  | 
CGCCUGUAAGGAUAUUAGUAGUAGUCAGAAAAGACUAUUACUGAGAAGGUACAUGAGGAUCACCCAUGUUGGCG | 15.3 | 20.4 |  | 
UUACUCAUGUAAGGAUAUGCAGCCGAAACGGCUGCAGAAGGUACUAUAAUACAUGAGGAUCACCCAUGUAAAAUAAAUAAAGUC |  |  | 26.1 | 16.9
CCGGCUAAAGGAUAUGUGUGUAGCAACAUGAGGAUCACCCAUGUGAUGUCCUAGGUUAGCACAGAAGGUUACUAUU | 35.6 | 34.1 |  | 
CGCCUGUGAGGAUAUUAGUAGUAGUCAGAAUAGACUAUUACUGAGAAGGUACAUGAGGAUCACCCAUGUUGGCG | 20.9 | 19.1 |  | 
UACGCACAGAAGUACUCCGGGUCCAGAAGGGACAUGAGGAUCACCCAUGUACCGUUGAUUGCUUGUCAGGAUAUGGACCCGGCC | 6.82 | 26.3 |  | 
GUCUUACAUGAGGAUCACCCAUGUGAGGAUAUCCGCGGCGCCGGGUUUCCGGCGCCGCGGAGAAGGCGCGUGUU | 19.2 | 22.3 |  | 
UGUUGGAGCGAGAAGGGACGAUGGGAAGCUGUAGGCUGGCACUGUAGACAUGAGGAUCACCCAUGUCAGGAUAUUGCCGAACUA | 5.83 | 7.71 |  | 
UGGCUACAUGAGGAUCACCCAUGUCAGGAUAUGCCGUCGGCUUGCCUUCGUCGUUCGGGUAGAAGGGACUGCGG | 28.1 | 28.1 |  | 
CAGUACUGAGGAUAUACAUGAGGAUCACCCAUGUGUCCCGGCUAGGAAACUAGCAAAAGUAGAAGGCAGUACUG | 24 | 516 |  | 
AUGUUGUCAGGAUAUCGUUAAUUUAGUUGUUUGUAUUAGUUCGAGAAGGGACAUGAGGAUCACCCAUGUUUGUA | 32 | 44 |  | 
GGGUACAUCGGAGGAUAUCAUGUAAAUACAUGAGGAUCACCCAUGUCGAUGGAGACAUCGGAGAUUGAGAAGGCCUAUGUACCG |  |  | 194 | 9.34
AAUAACAGAGGAUAUACAAAAAUAAAAGGAAACAAAAGAAAACAUGAGGAUCACCCAUGUAGAAGGCUGAAUAA | 21.1 | 18.9 |  | 
GAUCCACAUGAGGAUCACCCAUGUGAGGAUAUGAUACUAUGUACUUCGGUACAUAGUAUCAGAAGGCAUAUUGA | 44 | 75.7 |  | 
CCGUAAUAUGGAGGAUAUGGAGCCUUAUUGGCUCCAGAAGGUCAUAAAACAUGAGGAUCACCCAUGUCGGCGGUCAAUAGACCG |  |  | 55.7 | 20.5
